Fewer inactive variants are shown than the library holds.
B1: tRNA (parent)
chain: GUUCCGUUGGCGUAAUGGUAACGCGUCUCCCUCCUAAGGAGAAGACUGCGGGUUCGAGUCCCGUACGGAACG

Variants of: B1
Assay: yeast fitness relative to wild type (ratio to wild type); higher = fitter; tRNA-Arg(CCU), competitive growth, 37 C, YPD
Outline: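 Genotype frequency changes were the basis for Darwinian fitness relative to wild type. The frequencies came from 100-nucleotide paired-end sequencing of gene amplicons from the start population and each end population of pooled yeast strains with tRNA-Arg(CCU) gene variants at the native locus. Competition ran in YPD at 37°C for 24 hours in six replicates, genotypes needed ≥ 100 starting reads, and estimates < 0.5 were set to 0.5.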

Point of comparison: C30A A57U, yeast fitness 0.768. Against it:
- G6A C34A U47G C49G C60G — lower, ≤ 0.5
- C4A G12C U13G C30U A65U — lower, ≤ 0.5
- G17A A20G G41A — lower, 0.593
- U2A G25C A45U — lower, 0.585
- G6A G12A A70U — lower, 0.656
- C5U C27G C31G G50C G58C — lower, 0.743
- A37G A42U C62A A65C — lower, ≤ 0.5
- A20U G50C — lower, 0.638
- C4A C31U A37G G48A U54A C55G A65U — lower, ≤ 0.5
- C29G C34G C60G — lower, 0.562
- U13A A20U A37C — lower, 0.557
- U53C C62U — lower, 0.737
- A14G A42G C46G A57G — lower, ≤ 0.5
- U8A A42U C62A A70C — lower, ≤ 0.5
- C5U C22A G25A C66U — lower, ≤ 0.5
- U35C G52C G67C — lower, 0.533
- G10A U32C — higher, 0.786
- C29U C55U A65G — lower, ≤ 0.5
- C22G C27G C31G G48A C61G A69U — lower, ≤ 0.5
- U2A G10C C27G G39U G50C G58A — lower, ≤ 0.5
- U8G A21G G23A U64C — lower, ≤ 0.5
- C5G U7A A14U — lower, 0.624
- A20G C27G A42C C55A — lower, ≤ 0.5
- C4A G58A — higher, 0.878
- A21U C49U — higher, 0.781
- C11G A40U C62A — lower, ≤ 0.5
- G44C G50C A70C — lower, 0.573
- C27U U28G A40C C46A C49U A70U — lower, 0.695
- C5U U8C C29G U53G — lower, ≤ 0.5
- U26C U32C U47A — lower, ≤ 0.5
- G18A C46U U59C G68A — lower, 0.53
- G38C G44A A65G — lower, ≤ 0.5
- C55G A65G C66G — lower, 0.567
- G12A A21C G23A C46G U53C — lower, ≤ 0.5
- G6C G25A A70C — lower, 0.631
- C5G G10C G52A U54A C60G — lower, 0.629
- C5U C49U — higher, 0.953
- G9A C30A A42C — lower, 0.562
- C4A C30G C66A — lower, ≤ 0.5
- A57G A69U — higher, 0.943
- C22A U32A C33U G39A A43C A69C — lower, ≤ 0.5
- C11G C30G A65C — lower, ≤ 0.5
- A15G C34G A37U C49G — lower, ≤ 0.5
- G12A G52C C55U A65U — lower, ≤ 0.5
- A36U A45G — lower, 0.606
- U8A U47A C60A — lower, ≤ 0.5
- G18A A20U A36U C62U — lower, ≤ 0.5
- U7C A36G A43U C62G — lower, 0.603
- C30U G48A — higher, 0.861
- C27U A37C G56C G63C U64C — lower, ≤ 0.5
- G12A A21G C46G G51A A69U — lower, ≤ 0.5
- A15C A36U C55A A65U — lower, ≤ 0.5
- G39A C46U U59A A70C — lower, ≤ 0.5
- C4A U28C — lower, 0.64
- U2A C46A G58A — lower, 0.622
- C33A C34A — lower, 0.621
- C24A A42G — lower, 0.548
- C11A G25C C29U U54C A65C A70U — lower, ≤ 0.5
- C46G C61G A65C — lower, 0.574
- C11U U64G — lower, 0.739
- U13G U28A C49A C55U C60U C61U — lower, ≤ 0.5
- A37U U47C — lower, 0.667
- G18C C34G G39C — lower, ≤ 0.5
- G41C C61G A65C — lower, ≤ 0.5
- C5G G51C A57U C60U — lower, ≤ 0.5
- C31G C55G — lower, 0.592
- A20U C31U G56A C61U — lower, ≤ 0.5
- C4G U8C G18C A21C C55U — lower, ≤ 0.5
- C30G A43C C60G C66U — lower, ≤ 0.5
- U19A U28A C60G — lower, ≤ 0.5
- C4G A14G C24G — lower, ≤ 0.5
- A15U G52A C61G — lower, 0.596
- A40U G63C — lower, 0.729
- A14G A42U G68C — lower, ≤ 0.5
- C27G U32G A40U A42U C55G — lower, ≤ 0.5
- A42G U59C C61U — lower, 0.502
- C27U G48A C49U G67A — lower, 0.674
- C34A C66G — lower, 0.647
- G17A U54C U59C C61G — lower, ≤ 0.5
- U64C A65C — higher, 0.891
- U3C C11A C33U C49A — lower, ≤ 0.5
- A42G A69C — higher, 0.95

— the RNAGym collection of RNA variant scans (doi:10.1126/science.aae0568)
